Series [1] has as its target Retinoic acid receptor beta (Homo sapiens) (UniProt P10826). Description: Antagonist activity at GAL4-tagged human RARbeta1 ligand binding domain (177 to 455 residues) expressed in HEK293T cells at 1 uM after 12 to 14 hrs by dual-glo luciferase reporter gene assay. It is filed as cell-based. The note with it: HEK-293T. The gist of the method: (§1)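 Run as a selectivity screen against each listed receptor (14 nuclear receptors plus TGR5), in both agonist and antagonist modes. Test concentration was 1 µM, with n = 3.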
Background: A reporter such as luciferase makes a cellular process visible.

Series [2] concerns HeLa. The series is described as follows: Selectivity ratio for human FXR expressed in human HeLa cells co-expressing BSEP over GAL4-tagged human RARgamma isoform 1 ligand binding domain (179 to 454 residues) expressed in HEK293T cells. The class given is cell-based.
Series [3] is described as follows: Lipophilicity, logD of compound at pH 7.4 by LC-MS analysis. The class given is physicochemical. Particulars: buffer, read-out: logD.
The subject of series [4] is HeLa. The series is described as follows: Selectivity ratio for human FXR expressed in human HeLa cells co-expressing BSEP over GAL4-tagged human LXRalpha ligand binding domain expressed in HEK293T cells. The class given is cell-based.
For series [5], the target named is T1, Bile acid receptor (Homo sapiens) (UniProt Q96RI1).
T1 sequence (whole entry): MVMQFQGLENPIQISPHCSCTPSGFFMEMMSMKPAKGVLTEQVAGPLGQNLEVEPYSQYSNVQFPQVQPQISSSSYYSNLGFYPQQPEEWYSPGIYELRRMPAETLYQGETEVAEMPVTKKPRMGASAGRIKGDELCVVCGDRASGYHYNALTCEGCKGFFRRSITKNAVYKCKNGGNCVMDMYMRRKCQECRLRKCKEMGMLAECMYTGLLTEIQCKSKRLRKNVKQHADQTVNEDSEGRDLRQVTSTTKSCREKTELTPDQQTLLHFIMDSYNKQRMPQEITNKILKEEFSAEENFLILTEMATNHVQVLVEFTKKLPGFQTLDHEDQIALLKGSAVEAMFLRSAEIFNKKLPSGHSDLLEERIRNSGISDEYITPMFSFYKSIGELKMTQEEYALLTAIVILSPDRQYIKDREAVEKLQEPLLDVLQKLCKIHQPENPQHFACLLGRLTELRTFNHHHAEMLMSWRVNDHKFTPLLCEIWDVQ
The series is described as follows: Modulation of FXR in human HepG2 cells assessed as induction of SHP mRNA expression at 10 nM by qRT-PCR analysis. It is filed as cell-based. Put shortly:
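HepG2 hepatocarcinoma cells were incubated with the compound at 10 nM. FXR target-gene mRNA was quantified by qRT-PCR (n = 3), with significance at p < 0.05, 0.01 and 0.001.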
A general note: Quantitative PCR measures a nucleic acid by following its amplification.

Series [6] can be described thus: Half life in human HepG2 cells by HPLC analysis. The class given is ADME, cell-based.
The target of series [7] is Retinoic acid receptor gamma (Homo sapiens) (UniProt P13631). Description: Transactivation of GAL4-tagged human RARgamma isoform 1 ligand binding domain (179 to 454 residues) expressed in HEK293T cells at 1 uM after 12 to 14 hrs by dual-glo luciferase reporter gene assay. The class given is cell-based. The note with it: HEK-293T. Put shortly: as §1
Series [8] concerns the target Nuclear receptor subfamily 1 group I member 2 (Homo sapiens, UniProt O75469). Description: Antagonist activity at GAL4-tagged human PXR isoform 1 ligand binding domain (138 to 434 residues) expressed in HEK293T cells at 1 uM after 12 to 14 hrs by dual-glo luciferase reporter gene assay. It is filed as cell-based. Particulars: hek-293t. The gist of the method:
as §1

Series [9] addresses G-protein coupled bile acid receptor 1 (Homo sapiens) (UniProt Q8TDU6). Description: Antagonist activity at TGR5 (unknown origin) expressed in HEK293T cells at 1 uM after 12 to 14 hrs by dual-glo luciferase reporter gene assay. The class given is cell-based. The gist of the method: as §1
For series [10] the target is unchanged. Description: Agonist activity at TGR5 (unknown origin) expressed in HEK293T cells at 1 uM after 12 to 14 hrs by dual-glo luciferase reporter gene assay. It is filed as cell-based. Put shortly:
as §1

Series [11] addresses Peroxisome proliferator-activated receptor alpha (Homo sapiens) (UniProt Q07869). Description: Transactivation of GAL4-tagged human PPARalpha ligand binding domain expressed in HEK293T cells at 1 uM after 12 to 14 hrs by dual-glo luciferase reporter gene assay. It is filed as cell-based. Particulars: HEK-293T. Put shortly: as §1
Series [12] concerns HeLa. Description: Selectivity ratio for human FXR expressed in human HeLa cells co-expressing BSEP over GAL4-tagged human RXRgamma ligand binding domain (229 to 463 residues) expressed in HEK293T cells. It is filed as cell-based.
Series [13] deals with T2, Bile acid receptor (Homo sapiens, UniProt Q96RI1).
T2 sequence (Q96RI1 whole entry): T1 sequence (whole entry)
Description: Transactivation of human FXR expressed in human HeLa cells co-expressing BSEP after 24 hrs by dual-glo luciferase reporter gene assay. The class given is cell-based. Particulars: read-out: EC50. The gist of the method: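 Full-length reporter system with constitutive expression of hFXR and hRXR. A constitutive Renilla luciferase served for normalization and as a toxicity control. Maximum relative activation was expressed against a reference FXR agonist at 3 µM, set as 100%.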

Series [14] relates to HepG2. The series is described as follows: Cytotoxicity against human HepG2 cells up to 100 uM after 48 hrs by WST-1 assay. Particulars: hepg2, 48 h. The class given is cell-based. For orientation: Tetrazolium assays rely on reduction of a dye to a coloured formazan, in cell work by metabolically active cells.
Series [15] has as its system HeLa. Description: Selectivity ratio for human FXR expressed in human HeLa cells co-expressing BSEP over GAL4-tagged human LXRbeta ligand binding domain expressed in HEK293T cells. The class given is cell-based.
In series [16] the target is Vitamin D3 receptor (Homo sapiens) (UniProt P11473). Description: Transactivation of GAL4-tagged human VDR isoform 1 ligand binding domain (119 to 427 residues) expressed in HEK293T cells at 1 uM after 12 to 14 hrs by dual-glo luciferase reporter gene assay. It is filed as cell-based. Particulars: HEK-293T. Put shortly: as §1
Series [17] has as its target Oxysterols receptor LXR-alpha (Homo sapiens) (UniProt Q13133). The series is described as follows: Transactivation of GAL4-tagged human LXRalpha ligand binding domain expressed in HEK293T cells at 1 uM after 12 to 14 hrs by dual-glo luciferase reporter gene assay. The note with it: HEK-293T. It is filed as cell-based. Put shortly:
as §1

Series [18] deals with HeLa. The series is described as follows: Selectivity ratio for human FXR expressed in human HeLa cells co-expressing BSEP over TGR5 (unknown origin) expressed in HEK293T cells. It is filed as cell-based.
Series [19] concerns HeLa. The series is described as follows: Selectivity ratio for human FXR expressed in human HeLa cells co-expressing BSEP over GAL4-tagged human RXRbeta isoform 1 ligand binding domain (294 to 533 residues) expressed in HEK293T cells. The class given is cell-based.
The target of series [20] is Retinoic acid receptor RXR-gamma (Homo sapiens) (UniProt P48443). The series is described as follows: Transactivation of GAL4-tagged human RXRgamma ligand binding domain (229 to 463 residues) expressed in HEK293T cells at 1 uM after 12 to 14 hrs by dual-glo luciferase reporter gene assay. The class given is cell-based. The note with it: HEK-293T. Put shortly: as §1

Series [21] deals with T1, Bile acid receptor (Homo sapiens). The series is described as follows: Transactivation of human FXR expressed in human HeLa cells co-expressing BSEP at 3 uM after 24 hrs by dual-glo luciferase reporter gene assay relative to GW4064. It is filed as cell-based. The gist of the method: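 Full-length FXR reporter gene assay with constitutively expressed hFXR and hRXR, plus renilla luciferase for normalization and toxicity control. Maximum relative activation is expressed against the reference agonist at 3 µM, set as 100%.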

Series [22] has as its target Peroxisome proliferator-activated receptor delta (Homo sapiens) (UniProt Q03181). The series is described as follows: Transactivation of GAL4-tagged human PPARdelta ligand binding domain expressed in HEK293T cells at 1 uM after 12 to 14 hrs by dual-glo luciferase reporter gene assay. The note with it: HEK-293T. It is filed as cell-based. Put shortly:
as §1

Series [23] can be described thus: Metabolic stability in human HepG2 cells assessed as compound remaining after 24 hrs by HPLC analysis. The class given is ADME, cell-based. The note with it: read-out: Stability.
Series [24] has as its target Retinoic acid receptor alpha (Homo sapiens) (UniProt P10276). The series is described as follows: Antagonist activity at GAL4-tagged human RARalpha1 ligand binding domain (177 to 462 residues) expressed in HEK293T cells at 1 uM after 12 to 14 hrs by dual-glo luciferase reporter gene assay. It is filed as cell-based. The note with it: HEK-293T. Put shortly: as §1

Activity calls are given as the source filed them. No cut-off for these calls is given here.

Chain of G-protein coupled bile acid receptor 1 (Homo sapiens) (Q8TDU6 whole entry): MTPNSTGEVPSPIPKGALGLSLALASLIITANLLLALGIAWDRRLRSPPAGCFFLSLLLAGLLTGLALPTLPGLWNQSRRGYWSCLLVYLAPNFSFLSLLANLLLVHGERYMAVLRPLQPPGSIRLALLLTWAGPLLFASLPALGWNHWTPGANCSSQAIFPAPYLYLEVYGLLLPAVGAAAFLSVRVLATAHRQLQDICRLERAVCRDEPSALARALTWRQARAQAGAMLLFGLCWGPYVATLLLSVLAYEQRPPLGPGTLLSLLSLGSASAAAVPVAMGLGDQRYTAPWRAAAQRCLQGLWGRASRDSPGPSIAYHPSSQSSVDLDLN
Chain of Oxysterols receptor LXR-alpha (Homo sapiens) (Q13133 whole entry, the tested form may be a part): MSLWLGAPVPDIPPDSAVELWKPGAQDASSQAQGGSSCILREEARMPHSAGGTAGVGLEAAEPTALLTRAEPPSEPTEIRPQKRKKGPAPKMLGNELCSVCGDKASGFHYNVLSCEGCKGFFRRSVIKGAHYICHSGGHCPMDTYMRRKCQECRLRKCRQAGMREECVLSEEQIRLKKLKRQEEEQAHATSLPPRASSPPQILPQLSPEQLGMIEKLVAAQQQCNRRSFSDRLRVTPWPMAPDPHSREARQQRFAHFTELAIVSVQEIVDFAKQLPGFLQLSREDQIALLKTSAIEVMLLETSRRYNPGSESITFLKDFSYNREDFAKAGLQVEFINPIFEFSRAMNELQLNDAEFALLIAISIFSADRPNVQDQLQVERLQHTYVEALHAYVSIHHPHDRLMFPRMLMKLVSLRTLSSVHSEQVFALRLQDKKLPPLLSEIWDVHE
Chain of Retinoic acid receptor gamma (Homo sapiens) (P13631 whole entry, the tested form may be a part, canonical isoform): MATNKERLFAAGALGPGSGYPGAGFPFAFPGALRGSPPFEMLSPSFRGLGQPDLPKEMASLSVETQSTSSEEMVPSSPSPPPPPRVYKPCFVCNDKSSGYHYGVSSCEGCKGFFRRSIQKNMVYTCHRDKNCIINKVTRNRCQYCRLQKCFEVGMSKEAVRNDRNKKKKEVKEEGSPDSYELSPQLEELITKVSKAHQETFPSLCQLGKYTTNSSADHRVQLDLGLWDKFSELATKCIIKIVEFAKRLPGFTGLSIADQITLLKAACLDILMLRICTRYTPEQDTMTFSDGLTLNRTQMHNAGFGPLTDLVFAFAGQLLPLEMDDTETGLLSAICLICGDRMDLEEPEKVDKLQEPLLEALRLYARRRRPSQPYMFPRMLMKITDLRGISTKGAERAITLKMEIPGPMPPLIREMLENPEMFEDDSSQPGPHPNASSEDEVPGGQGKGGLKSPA
Chain of Peroxisome proliferator-activated receptor delta (Homo sapiens) (Q03181 whole entry, the tested form may be a part): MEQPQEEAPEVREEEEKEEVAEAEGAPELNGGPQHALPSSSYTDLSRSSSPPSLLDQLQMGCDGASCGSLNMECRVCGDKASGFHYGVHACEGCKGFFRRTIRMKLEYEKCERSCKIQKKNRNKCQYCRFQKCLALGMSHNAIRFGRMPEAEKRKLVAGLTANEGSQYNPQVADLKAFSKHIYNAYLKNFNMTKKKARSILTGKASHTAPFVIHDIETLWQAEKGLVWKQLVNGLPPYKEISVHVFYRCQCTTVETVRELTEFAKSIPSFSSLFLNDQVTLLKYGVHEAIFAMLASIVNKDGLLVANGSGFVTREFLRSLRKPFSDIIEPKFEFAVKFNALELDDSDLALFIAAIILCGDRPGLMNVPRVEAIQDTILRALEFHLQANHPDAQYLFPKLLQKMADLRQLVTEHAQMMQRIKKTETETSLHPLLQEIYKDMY
Chain of Retinoic acid receptor RXR-gamma (Homo sapiens) (P48443 whole entry, the tested form may be a part): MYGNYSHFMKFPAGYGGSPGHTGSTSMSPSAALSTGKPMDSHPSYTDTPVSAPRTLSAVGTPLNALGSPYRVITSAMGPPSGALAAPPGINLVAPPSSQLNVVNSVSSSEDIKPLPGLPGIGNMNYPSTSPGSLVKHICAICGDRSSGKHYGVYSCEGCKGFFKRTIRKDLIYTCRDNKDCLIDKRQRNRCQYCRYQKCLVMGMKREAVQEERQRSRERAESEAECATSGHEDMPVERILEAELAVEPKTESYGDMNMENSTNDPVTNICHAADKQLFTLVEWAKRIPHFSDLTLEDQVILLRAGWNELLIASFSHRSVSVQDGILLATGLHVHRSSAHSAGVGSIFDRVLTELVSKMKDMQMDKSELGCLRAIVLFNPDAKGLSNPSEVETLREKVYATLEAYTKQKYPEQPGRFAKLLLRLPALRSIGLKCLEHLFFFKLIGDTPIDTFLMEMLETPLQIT
Chain of Nuclear receptor subfamily 1 group I member 2 (O75469 whole entry, the tested form may be a part, canonical isoform): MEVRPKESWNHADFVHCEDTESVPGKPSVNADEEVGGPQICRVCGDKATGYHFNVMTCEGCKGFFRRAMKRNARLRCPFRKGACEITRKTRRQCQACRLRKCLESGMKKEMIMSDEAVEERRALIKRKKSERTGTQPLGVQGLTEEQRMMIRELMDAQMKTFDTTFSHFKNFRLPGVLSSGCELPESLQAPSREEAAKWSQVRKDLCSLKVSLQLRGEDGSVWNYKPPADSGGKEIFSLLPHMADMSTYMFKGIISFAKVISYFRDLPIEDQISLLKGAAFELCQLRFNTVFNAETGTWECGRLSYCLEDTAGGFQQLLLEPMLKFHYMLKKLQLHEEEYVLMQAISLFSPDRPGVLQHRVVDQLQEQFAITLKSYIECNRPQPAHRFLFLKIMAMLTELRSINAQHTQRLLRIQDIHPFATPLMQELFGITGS
Chain of Retinoic acid receptor beta (Homo sapiens) (P10826 whole entry, the tested form may be a part): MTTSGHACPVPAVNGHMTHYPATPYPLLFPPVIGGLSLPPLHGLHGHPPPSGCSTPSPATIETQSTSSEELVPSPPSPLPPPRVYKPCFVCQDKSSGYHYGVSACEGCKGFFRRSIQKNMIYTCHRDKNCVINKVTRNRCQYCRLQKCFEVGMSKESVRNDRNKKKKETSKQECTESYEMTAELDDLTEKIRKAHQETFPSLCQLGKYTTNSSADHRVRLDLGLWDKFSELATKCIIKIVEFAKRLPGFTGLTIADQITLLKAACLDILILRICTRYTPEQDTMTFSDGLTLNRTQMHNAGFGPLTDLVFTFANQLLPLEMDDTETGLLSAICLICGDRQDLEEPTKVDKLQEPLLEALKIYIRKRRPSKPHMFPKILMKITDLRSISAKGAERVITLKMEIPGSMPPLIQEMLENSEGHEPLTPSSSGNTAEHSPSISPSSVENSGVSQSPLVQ
Chain of Peroxisome proliferator-activated receptor alpha (Homo sapiens) (Q07869 whole entry, the tested form may be a part): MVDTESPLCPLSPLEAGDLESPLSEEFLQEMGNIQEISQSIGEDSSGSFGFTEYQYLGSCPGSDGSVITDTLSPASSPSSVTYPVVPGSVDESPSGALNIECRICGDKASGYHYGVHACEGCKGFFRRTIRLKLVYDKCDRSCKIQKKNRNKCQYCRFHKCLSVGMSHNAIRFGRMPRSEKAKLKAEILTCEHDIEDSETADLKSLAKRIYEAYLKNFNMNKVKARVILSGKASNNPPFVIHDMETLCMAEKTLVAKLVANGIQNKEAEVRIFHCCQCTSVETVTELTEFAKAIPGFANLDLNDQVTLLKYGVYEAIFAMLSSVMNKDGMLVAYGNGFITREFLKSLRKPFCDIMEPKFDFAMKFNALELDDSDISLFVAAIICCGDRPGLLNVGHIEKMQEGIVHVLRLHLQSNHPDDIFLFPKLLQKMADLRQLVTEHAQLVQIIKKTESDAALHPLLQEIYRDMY
Chain of Retinoic acid receptor alpha (Homo sapiens) (P10276 whole entry, the tested form may be a part): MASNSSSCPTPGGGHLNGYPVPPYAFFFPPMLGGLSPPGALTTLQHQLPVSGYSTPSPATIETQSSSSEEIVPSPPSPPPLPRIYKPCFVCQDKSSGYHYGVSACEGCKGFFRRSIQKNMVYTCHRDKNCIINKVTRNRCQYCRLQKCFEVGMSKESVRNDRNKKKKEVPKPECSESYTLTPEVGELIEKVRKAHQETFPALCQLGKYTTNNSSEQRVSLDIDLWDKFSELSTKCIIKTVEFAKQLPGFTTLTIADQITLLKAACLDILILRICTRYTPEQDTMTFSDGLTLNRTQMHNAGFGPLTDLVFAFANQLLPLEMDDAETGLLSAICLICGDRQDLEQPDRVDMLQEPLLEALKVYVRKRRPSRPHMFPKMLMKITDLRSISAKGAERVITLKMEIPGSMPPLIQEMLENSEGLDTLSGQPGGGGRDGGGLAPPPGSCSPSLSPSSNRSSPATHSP
Chain of Vitamin D3 receptor (Homo sapiens) (P11473 whole entry, the tested form may be a part, canonical isoform): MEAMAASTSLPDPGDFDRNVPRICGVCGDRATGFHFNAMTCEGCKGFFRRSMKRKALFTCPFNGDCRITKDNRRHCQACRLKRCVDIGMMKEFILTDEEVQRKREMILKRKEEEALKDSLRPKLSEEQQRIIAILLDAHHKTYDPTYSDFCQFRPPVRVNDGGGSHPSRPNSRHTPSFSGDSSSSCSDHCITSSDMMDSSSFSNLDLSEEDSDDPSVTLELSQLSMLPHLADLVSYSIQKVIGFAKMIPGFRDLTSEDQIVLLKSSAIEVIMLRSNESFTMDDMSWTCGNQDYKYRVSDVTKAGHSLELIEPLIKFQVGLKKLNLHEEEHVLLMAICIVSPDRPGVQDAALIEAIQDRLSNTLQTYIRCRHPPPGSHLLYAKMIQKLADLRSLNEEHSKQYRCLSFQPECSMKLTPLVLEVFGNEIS

As a reminder, the logD is the decadic logarithm of the distribution of all forms, ionised or not, between an organic phase and buffer at a given pH. By half-life is commonly meant the time in which the quantity being followed falls by half. The low end stands for fast loss, the high end for slow loss. As usually defined, the EC50 is the concentration that produces a half-maximal response. For the compound `COc1ccc(CNc2c(-c3cc(Cl)ccn3)nc3ccc(Cl)cn23)cc1`, the inhibition result in series [1], in series [9] and in series [24] was “inactive” in each case. In addition, the Selectivity ratio in series [2], in series [4], in series [12], in [15], in [18] and in [19] was 3000 each time. Also, the logD in series [3] came out at 1.69. Also, the outcome in series [5] was Active. In addition, the half-life in series [6] fell in the range of 1.5 to 2 h. Besides, the outcome in [7], in series [10], in series [11], in series [16], in [17] and in [20] was inactive. In addition, the result in series [22] was inactive. Besides, the “inhibition (INH)” value in [8] is given as “Not Active”. For the same compound, in series [13], the concentration giving a half-maximal response (EC50) was 0.3 nM. Further, the Activity entry in series [14] was “Non-Toxic”. Moreover, the max activation in series [21] came out at 23%. Also, the remaining at 24 h in [23] worked out at 12%.

The values above are taken from ChEMBL document CHEMBL4038333, “Nonacidic Farnesoid X Receptor Modulators” (J Med Chem, 2017).
